Compound activity deposited in PubChem by several laboratories.
EBV gp42 inh – Epstein-Barr virus gp42 inhibitors, primary screen, biochemical, uHTS, fluorescence polarization; inhibition, % (tested at 21.74 µM); 220,000 tested, 0.42% active; Glycoprotein 42 (Epstein-Barr virus (strain AG876)), Q1HVG2; Fluorescence polarization binding assay, mP read-out; in the data active = inhibition above about 50%
Runt-SMMHC FRET – inhibitors of RUNX1 Runt–CBFb-SMMHC binding, primary screen, biochemical, FRET, Cerulean-Runt, Venus-CBFb-SMMHC, uHTS. inhibition, % at 20 µM. 220,000 tested, 0.74% active. AID 1434, 2008. Cerulean-Runt/Venus-CBFb-SMMHC FRET ratio 530/480, 1 h;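 active = mean inhibition across duplicate retests at 20 µM reaching about 50%, limit read from the data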;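 note: inhibitors lower the FRET ratio by blocking Runt binding to CBFb-SMMHC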
MEX-5 binding – MEX-5 zinc finger RNA-binding disruptors – biochemical, C. elegans, fluorescence polarization, MLPCN library, primary screen. Zinc finger protein mex-5 (Caenorhabditis elegans), Q9XUB2. MEX-5/FITC-TCR2 RNA binding; hits give low values. activity score (negative = inhibition of binding), % at 10 µM. 300,000 tested, 0.38% active;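 active = inhibition past about -25% in most replicates, and total fluorescence under double the plate's negative control median, limit read from the data; inconclusive = replicates evenly split on the limit, or fluorescence at least double controls; inactive = too little inhibition in most replicates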
Target sequence (Q9XUB2 whole entry, looked up): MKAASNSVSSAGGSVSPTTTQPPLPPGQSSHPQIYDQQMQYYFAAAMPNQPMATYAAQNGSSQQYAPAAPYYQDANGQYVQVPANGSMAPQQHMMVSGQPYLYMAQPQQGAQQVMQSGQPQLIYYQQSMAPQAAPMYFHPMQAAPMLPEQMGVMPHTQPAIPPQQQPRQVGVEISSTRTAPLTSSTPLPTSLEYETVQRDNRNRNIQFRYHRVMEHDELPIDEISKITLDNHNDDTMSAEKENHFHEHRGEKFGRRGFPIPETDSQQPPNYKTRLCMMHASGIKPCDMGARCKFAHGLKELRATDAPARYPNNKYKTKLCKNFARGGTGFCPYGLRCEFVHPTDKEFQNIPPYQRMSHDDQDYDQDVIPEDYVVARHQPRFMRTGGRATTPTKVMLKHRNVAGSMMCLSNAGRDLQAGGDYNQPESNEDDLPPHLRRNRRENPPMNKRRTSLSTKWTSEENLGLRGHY
Runt-CBFb FRET – inhibitors of RUNX1 Runt–CBFb binding, primary screen, biochemical, FRET, Cerulean-Runt, Venus-CBFb, uHTS. Runt-related transcription factor 1 (Homo sapiens) + Core-binding factor subunit beta …. Cerulean-Runt/Venus-CBFb FRET ratio 530/480, 1 h. inhibition, % at 20 µM. 220,000 tested, 0.46% active;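 active = inhibition over about 50% at 20 µM in the single-dose screen, limit read from the data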
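Assay system: Cerulean-tagged RUNX1 Runt domain (FRET donor) fusion protein / Amount: 100 nM each of Venus-CBFb and Cerulean-Runt domain / Medium: Tris buffer pH 7.5 with salts and BSA / Also added: Venus-CBFb 100 nM / Schedule: 1 h complex formation plus 1 h compound treatment, room temperature / Signal: FRET fluorescence / Read-out: loss of energy transfer signal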
LANA-H2B inh – blockers of LANA interaction with H2A/H2B – biochemical, FP readout, HTS, primary screen. AID 2629, 2010. Protein LANA1 (Human herpesvirus 8 type P (isolate GK18)), Q9QR71. inhibition, % (no concentration beside the values). 320,000 tested, 0.6% active. cell-free LANA-H2A/H2B peptide, fluorescence polarization; in the data active = inhibition mostly above about 10%, no sharp cut-off; inactive = mostly below about 6.7%
RanGTP-Impb inh – inhibitors of RanGTP-importin-beta interaction, primary screen, biochemical, FRET, CFP-Ran, YFP-importin-beta, homogeneous; inhibition, % (test concentration not listed); 300,000 tested, 1.1% active; AID 2216, 2009; cell-free CFP-Ran/YFP-importin-beta FRET ratio; Ran GTPase (GTP-bound) - importin-beta complex;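 active = more than half of the replicate wells show a fall in the fluorescence ratio signal beyond about 16%, limit read from the data, passing the limit was not always enough; inconclusive = exactly half of the replicate wells pass the set limit; inactive = fewer than half of replicates pass the limit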
Hits are given with their value; - = inactive; ? = inconclusive; . = no result shown. This is a sample that favours compounds with a hit; in the whole collection about 2.4% have one here.

SMILES	EBV gp42 inh	Runt-SMMHC FRET	MEX-5 binding	Runt-CBFb FRET	LANA-H2B inh	RanGTP-Impb inh
CCn1nc(NC(=O)c2ccncc2)c2cc3cccc(C)c3nc21	-	-	-	-	-	?
N#C/C(=C\c1c(N2CCCCCC2)nc2ccccn2c1=O)C(=O)NC1CCS(=O)(=O)C1 (stereo not drawn)	-	82	-	-	.	-
CCCCNC(=O)c1cc2c(=O)n3cccc(C)c3nc2n1C	.	-	.	-	.	.
COc1ccc(C2/C(=C(/O)c3ccccc3)C(=O)C(=O)N2C)cc1OC (stereo not drawn)	.	.	-	.	-	-
COCCCn1c(=NC(=O)c2ccccc2)c(C#N)cc2c(=O)n3cccc(C)c3nc21	52	88	?	-	27	49
N#Cc1c2ccccc2nc2ccccc12	-	97.9	-	-	-	18.2
CCCCCc1ccc(CC(=O)N2CCOCC2)cc1	.	.	-	.	-	-
CCc1c(-c2ccccc2)nc2nc(C)c(C)nn12	-	-	-	-	-	49.8
O=C(N=Nc1c(O)[nH]c2ccccc12)c1cc(-c2ccc(F)cc2)n[nH]1	61	-	-	-	-	-
COCCn1c(=N)c(S(=O)(=O)c2ccc(Br)cc2)cc2c(=O)n3ccccc3nc21	.	.	-45	.	-	119
CC1CCN(C(=O)CCNS(=O)(=O)c2ccc(Br)cc2)CC1	.	.	.	.	24	.
O=C(O)CCCN1C(=O)/C(=C\c2ccc(-c3nc4ccccc4s3)o2)SC1=S	-	-	-55.6	-	-	-
CCOc1ccc(C2C3=C(CC(C)(C)CC3=O)N(CC(=O)O)C3=C2C(=O)CC(C)(C)C3)cc1OCC	.	.	-	.	-	-
Cc1ccccc1-n1c(CSC(=N)N)nc2ccccc2c1=O	-	-	-	-	-	-
O=C(O)CCc1nc2ccccc2c(=O)[nH]1	-	-	-	-	-	-
CC(=O)c1ccc(N=Nc2c(C)[nH][nH]c2=O)cc1	.	.	.	.	-	-
CCOC(=O)N1CCC(NC(=O)c2cc(C(=O)Nc3ccc(S(=O)(=O)N4CCOCC4)cc3)ccc2CO)CC1	-	-	-	-	16.9	?
C#CC(=O)CCC1CCCN1C(=O)OC(C)(C)C (stereo not drawn)	.	.	.	.	-	.
O=C(O)c1ccc(S(=O)(=O)/N=C2\C=C(Nc3ccccc3F)C(=O)c3ccccc32)cc1	.	.	-42	.	-	-
COc1ccc(Oc2ccc(C(F)(F)F)cc2NC(=O)CC(CC(=O)O)c2ccccc2)cc1 (stereo not drawn)	.	.	-	.	-	?
OCC[C@H]1C[C@H](O)[C@@H](O)[C@@]2(CCCCO2)O1	-	-	-	-	-	-
COC(=O)c1nn(-c2ccc(OC)cc2)c(=O)cc1NN	-	-	-	-	-	.
Cc1nc2nc(-c3ccc(F)cc3)cn2nc1C	.	.	-	.	-	95.2
Cc1nc2c(C)cccn2c(=O)c1NC(=O)c1ccc2c(c1)OCO2	.	.	-	.	-	-
CCCCOc1ccc(-c2nnn(C(C)(C)C(=O)OC)n2)cc1	-	-	-	-	-	-
SMILES	EBV gp42 inh	Runt-SMMHC FRET	MEX-5 binding	Runt-CBFb FRET	LANA-H2B inh	RanGTP-Impb inh
Cc1ccc(Sc2ncccc2N)cc1	.	.	.	.	37.4	-
CS(=O)(=O)Nc1nc2n(n1)C(c1ccccc1)C=C(c1ccc(Br)cc1)N2 (stereo not drawn)	58.0	-	-68.8	-	-	-
COC(=O)C(C)Oc1cc(OC(C)C(=O)OC)c2c(C)c(Cl)c(=O)oc2c1 (stereo not drawn)	-	-	-	-	-	-
Cc1cccc(N2CCN(C(=O)Cc3ccccc3[N+](=O)[O-])CC2)c1C	.	.	-	.	21	-
Cc1ccc(-c2nnc(SCC(=O)N/N=C/c3ccc(C(=O)O)cc3)n2C2CCCCC2)cc1	.	.	-	.	12	-
CN1CCc2c(sc(N)c2C(N)=O)C1	-	142.7	-	100.7	-	86.3
CCCC1CCc2c(sc(NC(=O)OCC)c2C#N)C1 (stereo not drawn)	-	-	-	-	-	-
COC(=O)CN1C(=S)N(c2ccc(OC)cc2)C(=O)/C1=C/c1ccc(OC)cc1	-	.	-	.	-	-
COc1ccc(NC(=O)CSc2nn3c(=O)c(C)nnc3s2)cc1	.	.	-	.	28.4	?
C=CCn1c(O)c(N=Nc2ccccc2C)c2ccccc21	68.0	-	-	-	-	-
COc1ccc2oc(=N)c(-c3nnc4n3CCCCC4)cc2c1	-	-	-	-	-	-
COc1ccc(C(C(=O)NCCC(C)C)N(CCO)C(=O)c2snc(C(N)=O)c2N)cc1 (stereo not drawn)	.	.	-	.	23	-
O=C(c1ccc(O)cc1)c1ccc(O)cc1O	-	-	-	-	12	-
CCOC(=O)N1CCN(S(=O)(=O)c2ccc(C(=O)Nc3sc4c(c3C(=O)OC)CCN(C)C4)cc2)CC1	.	.	-	.	-	-
Cc1c2c(n3c(nc4ccccc43)c1C#N)N(CCN(C)C)CC2	-	91	-	-	-	-
Nc1nn2c(-c3ccccc3)cc(=O)[nH]c2c1N=Nc1ccc(Br)cc1	60.1	-	.	-	.	.
CC(=O)c1ccc(NS(=O)(=O)c2c(C)cc(C)cc2C)cc1	-	-	-	-	19	-
CC1=C(C(=O)N2CCN(c3cc(C)ccc3C)CC2)C2(CCC(C)CC2)OC1=O (stereo not drawn)	-	-	.	-	.	.
CC(=O)NS(=O)(=O)c1ccc(N2C(=O)c3ccccc3C2=O)cc1	-	-	-	-	-	19.8
O=c1[nH]n2c(=O)c3c([nH]c2c1N=Nc1cccc(C(F)(F)F)c1)CCCC3	-	-	-	-	-	-
N#Cc1c2n(c3c(-c4ccccc4)ncnc13)CCC2	-	-	-	-	-	-
COC(=O)CNC(=O)COC(=O)/C=C/c1ccc2ccccc2n1	-	-	-	-	-	27.0
